Among the data in ChEMBL document CHEMBL1143761, “Synthesis and bioactivities of 6,7,8-trimethoxy-N-aryl-4-aminoquinazoline derivatives” (Bioorg Med Chem, 2007) are IC50 and Activity values, retold here.

One test has as its system BGC-823. The test can be described thus: Growth inhibition of human BGC823 cells after 72 hrs by MTT assay. The class given is functional, cell-based. The procedure, abridged:
(§1)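 Cell lines were grown in RPMI 1640 with 10% fetal bovine serum and plated at 2 × 10³ cells/well. Compounds were taken up in DMSO, diluted in medium, and applied over a 1–100 range for 72 h, with 0.1% DMSO as control. MTT formazan was read at 595 nm. IC50 came from the dose–response curve, from three separate experiments each run in triplicate.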
Background: Formazan colour is commonly taken as a measure of viable cells.

In a further test the test system is PC-3. The test can be described thus: Growth inhibition of human PC3 cells after 72 hrs by MTT assay. In kind it is functional, cell-based. The essentials:
as §1

In another test the test system is A-431. The test can be described thus: Growth inhibition of human A431 cells after 72 hrs by MTT assay. The class given is functional, cell-based. The essentials:
as §1

The next test relates to Bcap37. Kind of test: Growth inhibition of human Bcap37 cells after 72 hrs by MTT assay. In kind it is functional, cell-based. The essentials: as §1
Test [1] concerns the target Mitogen-activated protein kinase 1 (Homo sapiens) (UniProt P28482). The test can be described thus: Inhibition of EGF-induced ERK2 phosphorylation in PC3 cells at 20 uM after 60 mins. The class given is cell-based. Conditions: PC-3. The essentials:
(§2)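 PC3 cells were grown in RPMI 1640 with 10% FBS at 37 °C for 36–48 h, then serum-starved for 24 h. They were pretreated with compound at 20 for 60 min, then stimulated with EGF for 10 min and quenched on ice. Lysates were immunoblotted with anti-phospho-ERK1/2 monoclonal antibody overnight at 4 °C, then secondary antibody for 2–3 h at 25 °C, with ECL detection.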

Test [2] has as its target Mitogen-activated protein kinase 3 (Homo sapiens) (UniProt P27361). Kind of test: Inhibition of EGF-induced ERK1 phosphorylation in PC3 cells at 20 uM after 60 mins. The class given is cell-based. Conditions: PC-3. The procedure, abridged:
as §2

Each structure is given as a SMILES string. The source made the active and inactive calls. The calls are words filed in the database; no cut-off is given here.

Sequence of Mitogen-activated protein kinase 1 (Homo sapiens) (P28482 whole entry): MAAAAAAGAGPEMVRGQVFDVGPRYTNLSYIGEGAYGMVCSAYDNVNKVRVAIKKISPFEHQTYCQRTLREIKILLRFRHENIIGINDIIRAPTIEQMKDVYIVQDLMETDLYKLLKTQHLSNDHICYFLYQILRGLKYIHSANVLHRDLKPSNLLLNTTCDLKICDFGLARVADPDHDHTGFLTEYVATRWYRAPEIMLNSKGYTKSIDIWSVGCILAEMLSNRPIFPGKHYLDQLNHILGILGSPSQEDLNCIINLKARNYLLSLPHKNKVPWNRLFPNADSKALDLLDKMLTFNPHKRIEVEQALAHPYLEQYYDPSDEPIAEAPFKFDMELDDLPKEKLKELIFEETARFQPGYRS
Sequence of Mitogen-activated protein kinase 3 (Homo sapiens) (P27361 whole entry): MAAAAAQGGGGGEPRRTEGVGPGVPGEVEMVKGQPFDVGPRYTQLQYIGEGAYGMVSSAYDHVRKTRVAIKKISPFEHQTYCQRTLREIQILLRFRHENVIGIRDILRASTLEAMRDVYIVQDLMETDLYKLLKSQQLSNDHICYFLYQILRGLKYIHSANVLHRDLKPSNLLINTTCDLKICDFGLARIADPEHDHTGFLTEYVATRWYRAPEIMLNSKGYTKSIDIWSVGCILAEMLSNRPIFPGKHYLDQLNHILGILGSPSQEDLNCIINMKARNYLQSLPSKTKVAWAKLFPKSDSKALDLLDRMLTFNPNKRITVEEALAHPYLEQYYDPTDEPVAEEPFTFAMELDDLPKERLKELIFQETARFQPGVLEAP

Usually IC50 stands for the concentration needed to halve the response being measured. Low readings indicate higher potency, high ones lower potency. On to `COc1cc2c(Nc3ccc(Br)cc3Cl)ncnc2c(OC)c1OC`, for which the IC50 was found to be 31 µM in the test on BGC-823 (Homo sapiens, BGC-823, 72 h); 21 µM with PC-3 (Homo sapiens, PC-3, 72 h); 51.5 µM in the test on A-431 (Homo sapiens, A-431, 72 h); 89 µM with Bcap37 (Homo sapiens, Bcap37, 72 h).

With `COc1cc2c(Nc3cccc(F)c3)ncnc2c(OC)c1OC` [listing 1 of 2 here], the IC50 in the test with BGC-823 (Homo sapiens, BGC-823, 72 h) worked out at 29.9 µM; in the test on PC-3 (Homo sapiens, PC-3, 72 h), 35.6 µM; with A-431 (Homo sapiens, A-431, 72 h) it was 29.7 µM; in the test with Bcap37 (Homo sapiens, Bcap37, 72 h), 21 µM.

Take `COc1cc2c(cc1Nc1ncnc3c(OC)c(OC)c(OC)cc13)oc1ccccc12`: the IC50 worked out at 9.9 µM with BGC-823 (Homo sapiens, BGC-823, 72 h); 9.8 µM in the test with PC-3 (Homo sapiens, PC-3, 72 h); 9 µM in the test with A-431 (Homo sapiens, A-431, 72 h); 8.1 µM in the test with Bcap37 (Homo sapiens, Bcap37, 72 h).

Turning to `COc1cc2c(Nc3ccccc3F)ncnc2c(OC)c1OC`, the IC50 in the test with BGC-823 (Homo sapiens, BGC-823, 72 h) was determined as 36.7 µM; in the test with PC-3 (Homo sapiens, PC-3, 72 h) it was 18.8 µM; in the test with A-431 (Homo sapiens, A-431, 72 h), 72.1 µM; with Bcap37 (Homo sapiens, Bcap37, 72 h) it was 63.2 µM.

For the molecule `COc1cc2c(Nc3ccccc3[N+](=O)[O-])ncnc2c(OC)c1OC`, the IC50 with BGC-823 (Homo sapiens, BGC-823, 72 h) stood at 21 µM; in the test with PC-3 (Homo sapiens, PC-3, 72 h) it was 31.2 µM; in the test on A-431 (Homo sapiens, A-431, 72 h), 31 µM; in the test on Bcap37 (Homo sapiens, Bcap37, 72 h), 29.9 µM.

On to `COc1cc2c(Nc3cccc([N+](=O)[O-])c3)ncnc2c(OC)c1OC`, for which the IC50 in the test with BGC-823 (Homo sapiens, BGC-823, 72 h) was determined as 39 µM; with PC-3 (Homo sapiens, PC-3, 72 h), 24.4 µM; with A-431 (Homo sapiens, A-431, 72 h), 37.7 µM; in the test on Bcap37 (Homo sapiens, Bcap37, 72 h), 31.1 µM.

As to `COc1cc2c(Nc3ccc(F)cc3)ncnc2c(OC)c1OC`, the half-maximal inhibitory concentration (IC50) turned out to be 39.6 µM with BGC-823 (Homo sapiens, BGC-823, 72 h); 24.5 µM in the test on PC-3 (Homo sapiens, PC-3, 72 h); 29 µM with A-431 (Homo sapiens, A-431, 72 h); 28.7 µM with Bcap37 (Homo sapiens, Bcap37, 72 h).

With `COc1cc2c(Nc3cccc(Br)c3)ncnc2c(OC)c1OC` [listing 1 of 2 here], the IC50 came to 5.8 µM with BGC-823 (bgc-823); 8.9 µM with PC-3 (Homo sapiens, PC-3, 72 h); 7.6 µM in the test on A-431 (Homo sapiens, A-431, 72 h); 12.3 µM in the test with Bcap37 (Homo sapiens, Bcap37, 72 h).

Consider `COc1cc2c(N[C@@H](C)c3ccccc3)ncnc2c(OC)c1OC`, for which the IC50 in the test on BGC-823 (Homo sapiens, BGC-823, 72 h) is 11.9 µM; in the test with PC-3 (Homo sapiens, PC-3, 72 h), 10 µM; in the test with A-431 (Homo sapiens, A-431, 72 h) it was 12 µM; in the test on Bcap37 (Homo sapiens, Bcap37, 72 h), 12.9 µM.

Take `COc1cc2c(Nc3ccc([N+](=O)[O-])cc3)ncnc2c(OC)c1OC`: the IC50 in the test on BGC-823 (Homo sapiens, BGC-823, 72 h) came to 32.2 µM; with PC-3 (Homo sapiens, PC-3, 72 h), 25.5 µM; in the test on A-431 (Homo sapiens, A-431, 72 h), 45.2 µM; in the test with Bcap37 (Homo sapiens, Bcap37, 72 h) it was 28.9 µM.

`COc1cc2ncnc(Nc3cccc(Br)c3)c2cc1OC`: the outcome in test [1] and in test [2] was Active. Besides, the IC50 with BGC-823 (Homo sapiens, BGC-823, 72 h) was determined as 16.8 µM; in the test with PC-3 (Homo sapiens, PC-3, 72 h) it was 8.9 µM; with Bcap37 (Homo sapiens, Bcap37, 72 h) it was 13.7 µM.

For the molecule `COc1cc2c(=NCc3ccccc3)[nH]cnc2c(OC)c1OC`, the IC50 is 37.7 µM in the test with BGC-823 (Homo sapiens, BGC-823, 72 h); 36.7 µM in the test with PC-3 (Homo sapiens, PC-3, 72 h); 21.2 µM in the test with A-431 (Homo sapiens, A-431, 72 h); 65.4 µM with Bcap37 (Homo sapiens, Bcap37, 72 h).

For `COc1cc2c(Nc3ccc(Br)cc3)ncnc2c(OC)c1OC`, the IC50 with BGC-823 (Homo sapiens, BGC-823, 72 h) came to 23.8 µM; with PC-3 (Homo sapiens, PC-3, 72 h), 23.4 µM; in the test with A-431 (Homo sapiens, A-431, 72 h), 42.1 µM; in the test on Bcap37 (Homo sapiens, Bcap37, 72 h), 31.2 µM.

With `COc1cc2c(Nc3cccc(Br)c3)ncnc2c(OC)c1OC` [listing 2 of 2 here], the IC50 in the test on BGC-823 (bgc-823) is 12.1 µM; in the test with PC-3 (pc-3), 12.6 µM; with A-431 (a-431) it was 11 µM; in the test with Bcap37 (bcap37), 21 µM.

For `COc1cc(Nc2ncnc3c(OC)c(OC)c(OC)cc23)cc(OC)c1OC`, the IC50 in the test with BGC-823 (Homo sapiens, BGC-823, 72 h) worked out at 23.1 µM; in the test on PC-3 (Homo sapiens, PC-3, 72 h) it was 30 µM; with A-431 (Homo sapiens, A-431, 72 h), 65.4 µM; in the test on Bcap37 (Homo sapiens, Bcap37, 72 h), 76.5 µM.

For `COc1cc2c(Nc3ccc(Cl)cc3)ncnc2c(OC)c1OC`, the half-inhibitory concentration (IC50) with BGC-823 (Homo sapiens, BGC-823, 72 h) amounted to 34.4 µM; in the test on PC-3 (Homo sapiens, PC-3, 72 h), 31 µM; with A-431 (Homo sapiens, A-431, 72 h), 19 µM; in the test with Bcap37 (Homo sapiens, Bcap37, 72 h) it was 52.2 µM.

Turning to `COc1cc2c(Nc3ccc(O)cc3)ncnc2c(OC)c1OC`, the IC50 was determined as 35.4 µM in the test with BGC-823 (Homo sapiens, BGC-823, 72 h); 20.1 µM in the test on PC-3 (Homo sapiens, PC-3, 72 h); 22.2 µM with A-431 (Homo sapiens, A-431, 72 h); 45.5 µM in the test on Bcap37 (Homo sapiens, Bcap37, 72 h).

As for `COc1cc2c(Nc3cccc(F)c3)ncnc2c(OC)c1OC` [listing 2 of 2 here], the IC50 in the test with BGC-823 (bgc-823) turned out to be 28.9 µM; in the test on PC-3 (pc-3), 25.3 µM; in the test with Bcap37 (bcap37) it was 22.1 µM.

Turning to `COc1cc2c(Nc3cccc(Cl)c3)ncnc2c(OC)c1OC`, the IC50 in the test on BGC-823 (Homo sapiens, BGC-823, 72 h) was 19 µM; in the test on PC-3 (Homo sapiens, PC-3, 72 h) it was 19 µM; in the test on A-431 (Homo sapiens, A-431, 72 h), 32.1 µM; with Bcap37 (Homo sapiens, Bcap37, 72 h), 21 µM.

Take `COc1cc2c(N[C@H](C)c3ccccc3)ncnc2c(OC)c1OC`: the IC50 in the test on BGC-823 (Homo sapiens, BGC-823, 72 h) worked out at 12 µM; with PC-3 (Homo sapiens, PC-3, 72 h) it was 18.8 µM; with A-431 (Homo sapiens, A-431, 72 h), 21 µM; in the test on Bcap37 (Homo sapiens, Bcap37, 72 h) it was 23.2 µM.
